ChEMBL document CHEMBL4616636, “A new series of aryl sulfamate derivatives: Design, synthesis, and biological evaluation” (Bioorg Med Chem, 2020)

Molecular target: T1, Steryl-sulfatase (Homo sapiens, UniProt P08842)
T1 sequence (P08842 whole entry): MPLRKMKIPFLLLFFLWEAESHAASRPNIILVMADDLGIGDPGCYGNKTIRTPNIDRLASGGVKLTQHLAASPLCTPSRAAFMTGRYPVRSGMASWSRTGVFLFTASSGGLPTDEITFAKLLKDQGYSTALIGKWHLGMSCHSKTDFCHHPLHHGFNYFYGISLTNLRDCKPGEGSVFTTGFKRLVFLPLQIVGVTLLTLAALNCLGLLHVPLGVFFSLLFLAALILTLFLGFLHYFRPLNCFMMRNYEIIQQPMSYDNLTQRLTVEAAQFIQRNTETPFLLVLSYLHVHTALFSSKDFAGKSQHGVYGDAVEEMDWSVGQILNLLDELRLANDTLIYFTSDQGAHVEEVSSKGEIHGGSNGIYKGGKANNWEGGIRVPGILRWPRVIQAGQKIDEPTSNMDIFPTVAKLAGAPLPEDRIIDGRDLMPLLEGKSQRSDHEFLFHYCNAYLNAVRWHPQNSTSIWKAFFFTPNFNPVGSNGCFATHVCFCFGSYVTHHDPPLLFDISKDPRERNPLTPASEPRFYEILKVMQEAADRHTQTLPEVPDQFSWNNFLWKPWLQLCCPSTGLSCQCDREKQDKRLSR
Experiment: Inhibition of steroid sulfatase in human JEG3 cells using [3H] E1S as substrate incubated for 20 hrs by scintillation spectrometry analysis
Assay type: cell-based, JEG-3
Conditions: not given
How it was run: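 Intact JEG-3 monolayers incubated 20 h at 37 °C in serum-free EMEM with [3H]E1S (5 pmol, 60 Ci/mmol), with or without inhibitor at 10 µM. Estrone in the medium separated from E1S by toluene partition, [14C]estrone used to correct for procedural losses. E1S hydrolysed calculated from scintillation counts.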

Question: For NS(=O)(=O)Oc1ccc(C(=O)NC23CC4CC(CC(C4)C2)C3)cc1Cl, which IC50 is on record?
Answer: 150 nM

Question: For NS(=O)(=O)Oc1ccc(NC(=O)C23CC4CC(CC(C4)C2)C3)cc1, which IC50 is on record?
Answer: 13.6 nM

Molecular target: T2, Steryl-sulfatase (Homo sapiens) (UniProt P08842)
T2 sequence (whole entry): T1 sequence (P08842 whole entry)
Experiment: Inhibition of steroid sulfatase in human JEG3 cell lysates at 10 uM using [3H] E1S as substrate after 1 hr by scintillation spectrometry analysis relative to control
Assay type: cell-free
Conditions: JEG-3
How it was run: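 JEG-3 placental choriocarcinoma lysate (125 µg protein/mL) incubated 1 h with inhibitor at 10 µM and [3H]E1S brought to 20 µM with unlabelled E1S. Estrone product extracted into toluene, [14C]E1 used to correct for losses, 3H/14C counted by scintillation. Reported as % inhibition versus untreated control, mean ± SEM, n=3.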

Question: With NS(=O)(=O)Oc1ccc(C(=O)NC23CC4CC(CC(C4)C2)C3)cc1Cl as the compound, how does the inhibition read?
Answer: 98.3%

Question: Which inhibition does the source give for NS(=O)(=O)Oc1ccc2c(ccn2C(=O)C2CCCCC2)c1 here?
Answer: 14.3%

Question: NS(=O)(=O)Oc1ccc(NC(=O)C23CC4CC(CC(C4)C2)C3)cc1Br was tested. Which inhibition did it give?
Answer: 82.7%

Question: NS(=O)(=O)Oc1ccc(C(=O)NC23CC4CC(CC(C4)C2)C3)cc1Br was tested. Which inhibition did it give?
Answer: 94.6%

Question: For NS(=O)(=O)Oc1ccc(NC(=O)c2cccnc2)cc1, which inhibition is on record?
Answer: 12.9%

Question: NS(=O)(=O)Oc1ccc(C(=O)NC23CC4CC(CC(C4)C2)C3)cc1F was tested. Which inhibition did it give?
Answer: 97.2%

Question: For Cc1cc(OS(N)(=O)=O)ccc1NC(=O)C12CC3CC(CC(C3)C1)C2, which inhibition is on record?
Answer: 58.5%

Question: NS(=O)(=O)Oc1ccc(NC(=O)C23CC4CC(CC(C4)C2)C3)cc1 was tested. Which inhibition did it give?
Answer: 93.9%

Question: Which inhibition does the source give for NS(=O)(=O)Oc1ccc(NC(=O)c2ccccc2)cc1 here?
Answer: 25.4%

Question: For CN(C(=O)C12CC3CC(CC(C3)C1)C2)c1ccc(OS(N)(=O)=O)cc1, which inhibition is on record?
Answer: 61%

Question: How did the inhibition turn out when NS(=O)(=O)Oc1ccc(NC(=O)c2ccc3ccccc3c2)cc1 was run?
Answer: 53.6%

Question: NS(=O)(=O)Oc1ccc2c(ccn2C(=O)C23CC4CC(CC(C4)C2)C3)c1 was tested. Which inhibition did it give?
Answer: 63.4%

Question: With NS(=O)(=O)Oc1ccc(NC(=O)C2CCCC2)cc1 as the compound, how does the inhibition read?
Answer: 62%

Question: For NS(=O)(=O)Oc1ccc(C(=O)NC23CC4CC(CC(C4)C2)C3)cc1, which inhibition is on record?
Answer: 90%

Question: Which inhibition does the source give for NS(=O)(=O)Oc1ccc(CNC(=O)C23CC4CC(CC(C4)C2)C3)cc1 here?
Answer: -5.3%

Question: Which inhibition does the source give for NS(=O)(=O)Oc1ccc(NC(=O)C2CCCCCC2)cc1 here?
Answer: 52.3%

Question: For NS(=O)(=O)Oc1ccc(NC(=O)C23CC4CC(CC(C4)C2)C3)cc1Cl, which inhibition is on record?
Answer: 88.6%

Question: Which inhibition does the source give for NS(=O)(=O)Oc1ccc(NC(=O)C23CC4CC(CC(C4)C2)C3)cc1F here?
Answer: 86.3%

Question: For NS(=O)(=O)Oc1ccc(NC(=O)c2ccc(Cl)cc2)cc1, which inhibition is on record?
Answer: 24.6%

Question: With COc1ccc(C(=O)Nc2ccc(OS(N)(=O)=O)cc2)cc1 as the compound, how does the inhibition read?
Answer: 72.7%

Question: How did the inhibition turn out when NS(=O)(=O)Oc1ccc(NC(=O)NC23CC4CC(CC(C4)C2)C3)cc1 was run?
Answer: 5.32%

Molecular target: T1, Steryl-sulfatase
Experiment: Inhibition of steroid sulfatase in human JEG3 cell lysates using [3H] E1S as substrate after 1 hr by scintillation spectrometry analysis
Assay type: cell-free, JEG-3
Conditions: not given
How it was run: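 Estrone taken into toluene, recovery corrected with [14C]E1, scintillation counting. E1S hydrolysed calculated from 3H counts and substrate specific activity, and IC50 derived from the dose-response.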

Question: For NS(=O)(=O)Oc1ccc(C(=O)NC23CC4CC(CC(C4)C2)C3)cc1Cl, which IC50 is on record?
Answer: 25.8 nM

Question: How did the IC50 turn out when NS(=O)(=O)Oc1ccc(C(=O)NC23CC4CC(CC(C4)C2)C3)cc1Br was run?
Answer: 74.1 nM

Question: Which IC50 does the source give for NS(=O)(=O)Oc1ccc(C(=O)NC23CC4CC(CC(C4)C2)C3)cc1F here?
Answer: 67.7 nM

Question: How did the IC50 turn out when NS(=O)(=O)Oc1ccc(NC(=O)C23CC4CC(CC(C4)C2)C3)cc1 was run?
Answer: 110 nM

Test system: T47D
Experiment: Antiproliferative activity against human T47D cells assessed as reduction in cell proliferation measured after 5 days in presence of estradiol sulfate by crystal violet staining based assay
Assay type: functional
Conditions: 120 h
How it was run: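 T-47D cells kept in EMEM with pyruvate, gentamycin, bicarbonate and 10% FBS at 37 °C, 5% CO2. After 3 days of growth, medium swapped for one with compound, 100 nM estradiol sulfate and 10% charcoal-stripped FBS, then 5 days of incubation. Glutaraldehyde fixation, crystal violet stain, ethanol elution, OD at 578 nm. IC50 reported as mean ± SEM of triplicate assays.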

Question: With NS(=O)(=O)Oc1ccc(C(=O)NC23CC4CC(CC(C4)C2)C3)cc1Cl as the compound, how does the IC50 read?
Answer: 1040 nM

Question: How did the IC50 turn out when NS(=O)(=O)Oc1ccc(C(=O)NC23CC4CC(CC(C4)C2)C3)cc1Br was run?
Answer: 4670 nM

Question: Which IC50 does the source give for NS(=O)(=O)Oc1ccc(C(=O)NC23CC4CC(CC(C4)C2)C3)cc1F here?
Answer: 3400 nM

Question: NS(=O)(=O)Oc1ccc(NC(=O)C23CC4CC(CC(C4)C2)C3)cc1 was tested. Which IC50 did it give?
Answer: 5780 nM

Question: NS(=O)(=O)Oc1ccc2c3c(c(=O)oc2c1)CCCCC3 [IROSUSTAT] was tested. Which IC50 did it give?
Answer: 920 nM
